Data published in ChEMBL document CHEMBL4130626, “α-Arylidene Diacylglycerol-Lactones (DAG-Lactones) as Selective Ras Guanine-Releasing Protein 3 (RasGRP3) Ligands” (J Med Chem, 2018).

Tests used:
[1] = target: Protein kinase C delta type (Homo sapiens, UniProt Q05655); experiment: Activation of PKCdelta in human Ramos cells expressing RasGRP3 assessed as phosphorylation at ser299 residues after 30 mins by immunoblot method; format: cell-based
In short: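 PKCδ activation read as phospho-S299 on western blots of lysates (50 µg protein, 10% SDS-PAGE, milk blocking, anti-PKCδS299 overnight). Cells: GFP-RasGRP1/3-transfected HEK293 or LNCaP, or Ramos, treated 30 min at 37 °C with half-log doses (maximum 10 µM), 1000 nM PMA or DMSO. Scanned intensities normalized to 1000 nM PMA; EC50 mean ± SEM, n = 3; values above 10 µM extrapolated.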

[2] = target: T1, Ras guanyl-releasing protein 3 (Homo sapiens, UniProt Q8IV61); experiment: Displacement of [3H]PDBu from full length MBP-tagged human RasGRP3 expressed in Escherichia coli BL21 (DE3) after 5 mins by scintillation counting
T1 sequence (Q8IV61 whole entry): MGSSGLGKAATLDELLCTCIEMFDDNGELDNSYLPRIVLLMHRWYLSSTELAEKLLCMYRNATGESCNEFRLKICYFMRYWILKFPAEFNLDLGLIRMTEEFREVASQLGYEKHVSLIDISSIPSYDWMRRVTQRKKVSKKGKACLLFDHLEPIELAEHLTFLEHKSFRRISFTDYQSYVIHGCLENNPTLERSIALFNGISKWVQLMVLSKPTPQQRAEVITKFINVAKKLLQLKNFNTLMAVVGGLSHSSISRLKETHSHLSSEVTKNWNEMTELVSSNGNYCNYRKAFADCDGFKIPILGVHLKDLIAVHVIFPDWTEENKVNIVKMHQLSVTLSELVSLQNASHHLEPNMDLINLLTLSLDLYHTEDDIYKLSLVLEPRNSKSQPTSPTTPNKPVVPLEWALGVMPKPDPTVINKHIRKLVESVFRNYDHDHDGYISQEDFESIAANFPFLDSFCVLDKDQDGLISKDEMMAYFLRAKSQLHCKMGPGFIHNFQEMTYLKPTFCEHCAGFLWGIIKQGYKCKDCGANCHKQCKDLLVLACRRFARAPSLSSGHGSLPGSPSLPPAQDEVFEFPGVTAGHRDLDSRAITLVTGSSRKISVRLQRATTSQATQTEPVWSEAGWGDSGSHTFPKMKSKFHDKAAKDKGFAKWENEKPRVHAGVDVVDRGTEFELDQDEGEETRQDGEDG
In short: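 Competition of [3H]PDBu binding by polyethylene glycol precipitation, with 100 µg/ml phosphatidylserine and ≤0.003% Triton X-100, 5 min at 37 °C. Proteins: full-length purified human PKCα, PKCε; full-length RasGRP1; MBP-RasGRP3 from E. coli BL21(DE3) induced with 0.3 mM IPTG 6 h at room temperature. Ki mean ± SEM of ≥2 experiments, triplicate points.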

[3] = target: T1, Ras guanyl-releasing protein 3; experiment: Activation of GFP-tagged RasGRP3 (unknown origin) expressed in HEK293 cells assessed as ERK1/2 phosphorylation after 30 mins by immunoblot method; format: cell-based
In short: (§1)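 Cells expressing GFP-RasGRP1/3 (HEK293 or LNCaP, 48 h after plating, transfected; expression checked by fluorescence 24-48 h later) or Ramos with endogenous RasGRP3 treated with half-log increasing concentrations (max 10 µM), 1000 nM PMA or DMSO, 37 °C, 30 min, 5% CO2. RasGTP by Raf1 RBD bead pulldown and anti-Pan-Ras immunoblot; pERK by western blot. Band intensities normalized to 1000 nM PMA; EC50 from n = 3.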

Homo sapiens = organism: Homo sapiens; experiment: Selectivity ratio of EC50 for PKCdelta (unknown origin) expressed in HEK293 cells harboring GFP-tagged RasGRP1 to EC50 for GFP-tagged RasGRP1 (unknown origin) expressed in HEK293 cells; format: cell-based
[4] = target: T1, Ras guanyl-releasing protein 3; experiment: Activation of GFP-tagged RasGRP3 (unknown origin) expressed in HEK293 cells after 30 mins by immunoblot method; format: cell-based
In short: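 HEK293 cells grown in EMEM + 10% FBS, transfected after 48 h with GFP-RasGRP3 (Lipofectamine Plus). Treated 30 min at 37 °C, 5% CO2, with half-log increasing concentrations up to 10 µM, 1000 nM PMA or DMSO. Active Ras pulled down from lysates on Raf1-RBD agarose (60 min, 4 °C), immunoblotted with anti-Pan-Ras. Band intensity normalised to 1000 nM PMA. EC50 is the mean of n = 3.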

[5] = target: T1, Ras guanyl-releasing protein 3; experiment: Activation of GFP-tagged RasGRP3 (unknown origin) expressed in human LNCAP cells after 30 mins by immunoblot method; format: cell-based; in short: as §1
[6] = target: T2, RAS guanyl-releasing protein 1 (Homo sapiens, UniProt O95267); experiment: Activation of GFP-tagged RasGRP1 (unknown origin) expressed in HEK293 cells after 30 mins by immunoblot method; format: cell-based; in short: as §1
T2 sequence (O95267 whole entry): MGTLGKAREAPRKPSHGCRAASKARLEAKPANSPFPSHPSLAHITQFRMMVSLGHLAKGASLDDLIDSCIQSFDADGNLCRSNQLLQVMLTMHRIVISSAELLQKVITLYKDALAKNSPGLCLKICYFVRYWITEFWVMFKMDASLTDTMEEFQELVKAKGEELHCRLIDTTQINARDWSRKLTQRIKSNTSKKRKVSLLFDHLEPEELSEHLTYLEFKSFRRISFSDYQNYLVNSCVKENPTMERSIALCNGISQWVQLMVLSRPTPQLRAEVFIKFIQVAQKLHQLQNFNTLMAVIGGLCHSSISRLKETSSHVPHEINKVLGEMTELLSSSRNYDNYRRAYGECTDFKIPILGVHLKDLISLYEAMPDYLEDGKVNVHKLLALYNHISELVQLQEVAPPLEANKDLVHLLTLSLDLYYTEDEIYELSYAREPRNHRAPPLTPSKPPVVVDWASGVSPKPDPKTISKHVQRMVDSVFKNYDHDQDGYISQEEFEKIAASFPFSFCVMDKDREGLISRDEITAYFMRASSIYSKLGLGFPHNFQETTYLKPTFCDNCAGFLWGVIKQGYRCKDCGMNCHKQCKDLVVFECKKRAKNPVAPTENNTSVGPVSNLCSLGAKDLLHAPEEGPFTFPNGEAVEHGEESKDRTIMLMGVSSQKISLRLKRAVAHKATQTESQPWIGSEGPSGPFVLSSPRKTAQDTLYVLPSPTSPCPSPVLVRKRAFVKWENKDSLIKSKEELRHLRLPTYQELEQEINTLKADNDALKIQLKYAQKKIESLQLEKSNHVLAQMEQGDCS

Sequence of Protein kinase C delta type (Q05655 whole entry): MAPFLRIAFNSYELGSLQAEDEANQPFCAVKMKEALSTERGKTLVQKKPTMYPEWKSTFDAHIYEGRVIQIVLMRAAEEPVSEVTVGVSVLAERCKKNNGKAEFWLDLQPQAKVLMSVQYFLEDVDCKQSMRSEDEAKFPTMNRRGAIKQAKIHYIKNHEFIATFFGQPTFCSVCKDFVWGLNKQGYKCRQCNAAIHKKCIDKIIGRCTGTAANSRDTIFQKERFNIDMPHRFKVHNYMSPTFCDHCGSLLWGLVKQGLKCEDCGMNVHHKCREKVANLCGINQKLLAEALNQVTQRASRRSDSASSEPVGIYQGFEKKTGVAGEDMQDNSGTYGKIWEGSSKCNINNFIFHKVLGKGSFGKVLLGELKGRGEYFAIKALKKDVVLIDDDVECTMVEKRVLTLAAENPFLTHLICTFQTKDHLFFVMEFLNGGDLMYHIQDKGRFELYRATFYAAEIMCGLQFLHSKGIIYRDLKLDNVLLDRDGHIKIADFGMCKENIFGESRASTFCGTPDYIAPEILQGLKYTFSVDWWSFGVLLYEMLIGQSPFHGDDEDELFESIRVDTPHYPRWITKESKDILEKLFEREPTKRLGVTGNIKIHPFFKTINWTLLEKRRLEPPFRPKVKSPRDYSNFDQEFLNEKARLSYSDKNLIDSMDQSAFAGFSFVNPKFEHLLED

Cn1cc(/C=C2\CC(CO)(COC(=O)C(C)(C)C)OC2=O)c2ccccc21 (configuration not stated)
EC50 [1]: 24600 nM | Ki [2]: 1.75 nM | EC50 [3]: 4660 nM | Ratio EC50 (Homo sapiens): 14.7 | EC50 [4]: 1830 nM | EC50 [5]: 640 nM | EC50 [6]: 860 nM
